This note sets out measurements from ChEMBL document CHEMBL1137343, “4-arylazo-3,5-diamino-1H-pyrazole CDK inhibitors: SAR study, crystal structure in complex with CDK2, selectivity, and cellular effects” (J Med Chem, 2006).

SMILES strings stand for the structures.

Type in all cases: functional, Homo sapiens
Assay [1] relates to HT-29. Put plainly: Inhibition of CEA mRNA synthesis in HT29 cells measured as number of copies per 10^6 cells by RT PCR at 70 uM after 6 hrs. The method in brief:
(§1)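 HT-29 cells were treated 3, 6 or 12 h; total RNA extracted with TRI reagent. 3 µg RNA reverse-transcribed with random primers and M-MLV RT at 42 °C for 60 min. CEA transcripts quantified by TaqMan real-time PCR: 50 cycles of 95 °C 15 s and 65 °C 15 s. Absolute copies came from amplicon standards of 30 to 10^6 copies, expressed per 10^6 cells. Samples run in duplicate PCR; values average of four determinations ± SD.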

The subject of assay [2] is HT-29. Nature of the assay: Cell cycle arrest in HT29 cells by accumulation at G0/G1 phase at 70 uM after 3 hrs. The method in brief: (§2)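 Subconfluent, asynchronous HT-29 cells were treated 3, 6 or 12 h, then pulsed with 10 µM BrdU for 30 min at 37 °C. Cells were fixed in ice-cold 70% ethanol, DNA denatured in 2 M HCl and neutralised with borate. Staining used FITC anti-BrdU, then propidium iodide (0.1 mg/mL) with RNase A. Analysis by flow cytometry with 488 nm laser.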

Assay [3] relates to HT-29. Put plainly: Inhibition of EpCAM mRNA synthesis in HT29 cells measured as number of copies per 10^6 cells by RT PCR at 70 uM after 3 hrs. In outline:
(§3)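 HT-29 cells (5 × 10⁶) treated for 3, 6 or 12 h; total RNA extracted with TRI reagent, 3 µg reverse transcribed with random primers and M-MLV RT (42 °C, 60 min). Absolute transcript copies quantified by TaqMan real-time PCR, 50 cycles, against diluted gene-specific amplicon standards (30–1 000 000 copies); duplicate PCR per sample; values are means of four determinations ± SD.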

The test system of assay [4] is HT-29. Nature of the assay: Cell cycle arrest in HT29 cells by accumulation at G2/M phase at 70 uM after 6 hrs. The method in brief:
as §2

Assay [5] deals with HT-29. Nature of the assay: Cell cycle arrest in HT29 cells by accumulation at G0/G1 phase at 70 uM after 6 hrs. The method in brief: as §2
For assay [6], the system named is HT-29. Put plainly: Cell cycle arrest in HT29 cells by accumulation at G2/M phase at 70 uM after 3 hrs. The method in brief:
as §2

The test system of assay [7] is HT-29. Nature of the assay: Inhibition of GAPDH mRNA synthesis in HT29 cells measured as number of copies per 10^6 cells by RT PCR at 70 uM after 12 hrs. In outline: as §3
The test system of assay [8] is HT-29. Put plainly: Cell cycle arrest in HT29 cells by accumulation at S phase at 70 uM after 12 hrs. The method in brief: as §2
Assay [9] concerns HT-29. Put plainly: Inhibition of CEA mRNA synthesis in HT29 cells measured as number of copies per 10^6 cells by RT PCR at 70 uM after 3 hrs. The method in brief:
as §1

Assay [10] deals with HT-29. Put plainly: Cell cycle arrest in HT29 cells by accumulation at G0/G1 phase at 70 uM after 12 hrs. In outline:
as §2

The test system of assay [11] is HT-29. Nature of the assay: Inhibition of GAPDH mRNA synthesis in HT29 cells measured as number of copies per 10^6 cells by RT PCR at 70 uM after 3 hrs. In outline:
as §3

In assay [12] the test system is HT-29. Nature of the assay: Inhibition of EpCAM mRNA synthesis in HT29 cells measured as number of copies per 10^6 cells by RT PCR at 70 uM after 6 hrs. The method in brief: as §3
The test system of assay [13] is HT-29. Put plainly: Cell cycle arrest in HT29 cells by accumulation at S phase at 70 uM after 3 hrs. In outline: as §2
Assay [14] relates to HT-29. Nature of the assay: Inhibition of CEA mRNA synthesis in HT29 cells measured as number of copies per 10^6 cells by RT PCR at 70 uM after 12 hrs. In outline:
as §1

Assay [15] concerns HT-29. Put plainly: Inhibition of GAPDH mRNA synthesis in HT29 cells measured as number of copies per 10^6 cells by RT PCR at 70 uM after 6 hrs. The method in brief: as §3
Assay [16] deals with HT-29. Nature of the assay: Inhibition of EpCAM mRNA synthesis in HT29 cells measured as number of copies per 10^6 cells by RT PCR at 70 uM after 12 hrs. In outline:
as §3

For assay [17], the system named is HT-29. Put plainly: Cell cycle arrest in HT29 cells by accumulation at G2/M phase at 70 uM after 12 hrs. In outline: as §2
For assay [18], the system named is HT-29. Put plainly: Cell cycle arrest in HT29 cells by accumulation at S phase at 70 uM after 6 hrs. The method in brief: as §2

For `CC[C@H](CO)Nc1nc(NCc2ccccc2)c2ncn(C(C)C)c2n1` [SELICICLIB], the Activity in assay [1] is 19150; in assay [2], 48%; in assay [3], 8258813; in assay [4], 55.9%; in [5] it was 44%; in assay [6], 50.9%. In addition, the Activity in assay [7] came to 3926015; in [8], 1.1%; in [9], 30568; in [10] it was 64.5%; in [11], 3945095; in [12] it was 6151085. Also, the Activity in [13] came out at 1.1%; in assay [14], 24350; in assay [15], 3146605; in assay [16] it was 6863365; in assay [17], 34.5%; in assay [18], 0.1%.
